Laboratory results: ChEMBL document CHEMBL1122504, “Heterocyclic Quinones. 4. A new highly cytotoxic drug: 6,7-bis(1-aziridinyl)-5,8-quinazolinedione” (1983)
Several values for one entry are separate records, joined by “and”; a condition that tells them apart may be missing. Identical values can stand only once.

What was measured:
B16 [1] = assay: MST of treated animal over control when administered at a dose of 5 mg/kg intraperitoneally on Q01Dx01 treatment schedule in B16 melanocarcinoma cell lines; format: functional, Mus musculus; conditions: route intraperitoneal
Procedure, shortened: (§1)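 B16 melanocarcinoma: C57Bl/6 mice implanted sc with cell suspension on day 0; single ip dose in 0.15 M NaCl saline given on day 1. Median survival time was recorded in days, with toxicity taken as survivors on day 5. T/C% = treated MST/control MST × 100; >125% is considered significant.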

B16 [2] = assay: Number of survivors of B16 melanocarcinoma cell line on day 5/ number of treated mice at a dose of 1 ip injection of 5 mg/kg on Q01Dx01 treatment schedule; 09/10; format: functional, Mus musculus; conditions: route intraperitoneal
B16 [3] = assay: Median survival time of […] melanocarcinoma cell line after a dose of 5 mg/kg administered intraperitoneally on Q01Dx01 treatment schedule; format: functional, Mus musculus; conditions: route intraperitoneal; procedure, shortened: as §1
L1210 [4] = assay: MST of treated animal over control when administered at a dose of 5 mg/kg intraperitoneally on Q01Dx05 treatment schedule in L1210 cell lines; format: functional, Mus musculus; conditions: route intraperitoneal
Procedure, shortened: (§2)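 L1210 leukaemia: DBA/2 mice inoculated ip with 10^5 cells on day 0, with ip drug in 0.15 M NaCl saline on the stated schedule. The read-out was median survival time in days, with toxicity taken as survivors on day 5. T/C% = treated MST/control MST × 100; >125% is considered significant.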

L1210 [5] = assay: Concentration that decreases the growth rate of the L1210 cells by 50% after 48 hr of culture; format: functional; conditions: Mus musculus, L1210, 48 h; read-out: ID50 (the source's name)
Procedure, shortened: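 L1210 leukemia cells cultured with increasing drug concentrations for 48 h at 37 °C under 5% CO2. Percentage inhibition of control growth was fitted by least-squares linear regression against log dose, and the concentration lowering control growth by 50% was estimated from the regression equation.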

L1210 [6] = assay: Median survival time of L1210 cell line after a dose of 20 mg/kg administered intraperitoneally on Q01Dx01 treatment schedule; format: functional, Mus musculus; conditions: route intraperitoneal; procedure, shortened: as §2
L1210 [7] = assay: Median survival time of L1210 cell line after a dose of 5 mg/kg administered intraperitoneally on Q01Dx05 treatment schedule; format: functional, Mus musculus; conditions: route intraperitoneal; procedure, shortened: as §2
L1210 [8] = assay: Number of survivors of L1210 cell line on day 5/ number of treated mice at a dose of 9ip injection of 2.5 mg/kg on Q01Dx09 treatment schedule; 10/10; format: functional, Mus musculus
L1210 [9] = assay: MST of treated animal over control when administered at a dose of 10 mg/kg intraperitoneally on Q01Dx01 treatment schedule in L1210 cell lines; format: functional, Mus musculus; conditions: route intraperitoneal; procedure, shortened: as §2
L1210 [10] = assay: MST of treated animal over control when administered at a dose of 10 mg/kg intraperitoneally on Q01Dx02 treatment schedule in L1210 cell lines; format: functional, Mus musculus; conditions: route intraperitoneal; procedure, shortened: as §2
L1210 [11] = assay: MST of treated animal over control when administered at a dose of 10 mg/kg intraperitoneally on Q01Dx05 treatment schedule in L1210 cell lines; format: functional, Mus musculus; conditions: route intraperitoneal; procedure, shortened: as §2
L1210 [12] = assay: MST of treated animal over control when administered at a dose of 15 mg/kg intraperitoneally on Q01Dx02 treatment schedule in L1210 cell lines; format: functional, Mus musculus; conditions: route intraperitoneal; procedure, shortened: as §2
P388 [13] = assay: Number of survivors of P388 lymphocytic leukemia cell line on day 5/ number of treated mice at a dose of 1 i.v. injection of 5 mg/kg on Q01Dx01 treatment schedule; 10/10; format: functional, Mus musculus; conditions: route intravenous
P388 [14] = assay: MST of treated animal over control when administered at a dose of 15 mg/kg intravenously on Q01Dx01 treatment schedule; format: functional, Mus musculus; conditions: route intravenous
Procedure, shortened: (§3)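 P388 leukaemia: DBA/2 mice inoculated with 10^6 cells on day 0; treatment began day 1 at the stated route and schedule. Drug was dissolved in 0.15 M NaCl saline. The read-out was median survival time (MST, days), with toxicity taken as survivors on day 5. T/C% = treated MST/control MST × 100; ≥125% is considered significant.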

P388 [15] = assay: MST of treated animal over control when administered at a dose of 15 mg/kg perorally on Q01Dx07 treatment schedule; format: functional, Mus musculus; conditions: route oral; procedure, shortened: as §3
P388 [16] = assay: MST of treated animal over control when administered at a dose of 2.5 mg/kg intravenously on Q01Dx01 treatment schedule; format: functional, Mus musculus; conditions: route intravenous; procedure, shortened: as §3
P388 [17] = assay: MST of treated animal over control when administered at a dose of 20 mg/kg intraperitoneally on Q01Dx01 treatment schedule; format: functional, Mus musculus; conditions: route intraperitoneal; procedure, shortened: as §3
P388 [18] = assay: MST of treated animal over control when administered at a dose of 20 mg/kg perorally on Q01Dx07 treatment schedule; format: functional, Mus musculus; conditions: route oral; procedure, shortened: as §3
P388 [19] = assay: MST of treated animal over control when administered at a dose of 5 mg/kg intraperitoneally on Q01Dx09 treatment schedule; format: functional, Mus musculus; conditions: route intraperitoneal; procedure, shortened: as §3
P388 [20] = assay: Median survival time of P388 lymphocytic leukemia cell line after a dose of 20 mg/kg administered intraperitoneally on Q01Dx01 treatment schedule; format: functional, Mus musculus; conditions: route intraperitoneal; procedure, shortened: as §3
P388 [21] = assay: Median survival time of P388 lymphocytic leukemia cell line after a dose of 2.5 mg/kg administered intravenously on Q01Dx01 treatment schedule; format: functional, Mus musculus; conditions: route intravenous; procedure, shortened: as §3
P388 [22] = assay: Median survival time of P388 lymphocytic leukemia cell line after a dose of 20 mg/kg administered perorally on Q01Dx07 treatment schedule; format: functional, Mus musculus; conditions: route oral; procedure, shortened: as §3
Sarcoma-180 [23] = assay: Median survival time of sarcoma 180 cell line after a dose of 10 mg/kg administered intraperitoneally on Q01Dx01 treatment schedule; format: functional, Mus musculus; conditions: route intraperitoneal
Procedure, shortened: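 Sarcoma 180 was inoculated ip in Swiss mice (10^6 cells, day 0), and drug was given ip in 0.15 M NaCl saline. Median survival time was recorded in days; antitumor activity was expressed as treated MST over control MST ×100, significant above 125%.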

Sarcoma-180 [24] = assay: Number of survivors of sarcoma 180 cell line on day 5/ number of treated mice at a dose of 1 ip injection of 20 mg/kg on Q01Dx01 treatment schedule; 10/10; format: functional, Mus musculus; conditions: route intraperitoneal
Salmonella typhimurium [25] = assay: Mutagenesis test was performed at 0.7 uM concentration in Salmonella Typhimurium TA 100; format: functional, Salmonella enterica subsp. enterica serovar Typhimurium
Procedure, shortened: (§4)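 Salmonella typhimurium his auxotrophs TA98 and TA100 were tested by liquid suspension without metabolic activation. Overnight Oxoid nutrient broth cultures were subcultured, grown 2 h, then exposed to drug for 5 h. Cells were washed, resuspended to A650 2.50, and plated in top agar (0.6% agar, 0.6% NaCl). His+ revertants per plate were counted after 48 h at 37 °C; values are means of three assays.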

Salmonella typhimurium [26] = assay: Mutagenesis test was performed at 20 uM concentration in Salmonella Typhimurium TA 100; format: functional, Salmonella enterica subsp. enterica serovar Typhimurium; procedure, shortened: as §4
Salmonella typhimurium [27] = assay: Mutagenesis test was performed at 4 uM concentration in Salmonella Typhimurium TA 100; format: functional, Salmonella enterica subsp. enterica serovar Typhimurium; procedure, shortened: as §4
Salmonella typhimurium [28] = assay: Mutagenesis test was performed at 60 uM concentration in Salmonella Typhimurium TA 100; format: functional, Salmonella enterica subsp. enterica serovar Typhimurium; procedure, shortened: as §4
Sarcoma-180 [29] = assay: MST of treated animal over control when administered at a dose of 10 mg/kg intraperitoneally on Q01Dx01 treatment schedule in sarcoma 180 cell lines; format: functional, Mus musculus; conditions: route intraperitoneal
Procedure, shortened: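 Sarcoma 180: Swiss mice inoculated ip with 10^6 cells on day 0, with single ip injection of drug in 0.15 M NaCl saline. Median survival time was recorded in days, with toxicity taken as survivors on day 5. T/C% = treated MST/control MST × 100; >125% is considered significant.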

Which T/C (B16 [1]) does the source give for `O=C1C(N2CC2)=C(N2CC2)C(=O)c2ncncc21` here?
Its T/C is 126%.

What about the “Toxicity Survivors” value (B16 [2]) of the same compound?
Its value is 9.

What about the MST (B16 [3]) of the same compound?
The MST was 15.7 days.

What about the T/C (L1210 [4]) of the same compound?
The T/C was 108%.

And the IC50 (L1210 [5])?
The IC50 was 0.02 µg/mL and 80 nM.

And the MST (L1210 [6])?
Its MST is 9.4 days.

And the MST (L1210 [7])?
The MST was 9.1 days.

What about the “Toxicity Survivors” value (L1210 [8]) of the same compound?
The value was 10.

What about the T/C (L1210 [9]) of the same compound?
The T/C was 114%.

And the T/C (L1210 [10])?
Its T/C is 104%.

And the T/C (L1210 [11])?
The T/C was 69%.

And the T/C (L1210 [12])?
Its T/C is 104%.

And the “Toxicity Survivors” value (P388 [13])?
Its value is 10.

And the T/C (P388 [14])?
Its T/C is 139% and 114%.

And the T/C (P388 [15])?
Its T/C is 100%.

And the T/C (P388 [16])?
Its T/C is 103%.

And the T/C (P388 [17])?
Its T/C is 134%.

And the T/C (P388 [18])?
Its T/C is 105%.

And the T/C (P388 [19])?
Its T/C is 148%.

And the MST (P388 [20])?
Its MST is 9.5 days.

What about the MST (P388 [21]) of the same compound?
Its MST is 10.4 days.

And the MST (P388 [22])?
The MST was 7.6 days.

What about the MST (Sarcoma-180 [23]) of the same compound?
The MST was 18.3 days.

What about the “Toxicity Survivors” value (Sarcoma-180 [24]) of the same compound?
Its value is 10.

What about the Revertants/plate (Salmonella typhimurium [25]) of the same compound?
The Revertants/plate was 94.

And the Revertants/plate (Salmonella typhimurium [26])?
Its Revertants/plate is 108.

And the Revertants/plate (Salmonella typhimurium [27])?
Its Revertants/plate is 87.

What about the Revertants/plate (Salmonella typhimurium [28]) of the same compound?
The Revertants/plate was 501.

What about the T/C (Sarcoma-180 [29]) of the same compound?
Its T/C is 109%.
